{
  "source": "ChEMBL document CHEMBL1147085",
  "about": "“Metabolism and pharmacokinetics of a novel Src kinase inhibitor TG100435 ([7-(2,6-dichloro-phenyl)-5-methyl-benzo[1,2,4]triazin-3-yl]-[4-(2-pyrrolidin-1-yl-ethoxy)-phenyl]-amine) and its active N-oxide metabolite TG100855 …” (Drug Metab Dispos, 2007)",
  "key": {"[1]": {"assay": "AUC (0 to infinity) in BALB/c mouse at 5 mg/kg, iv", "format": "ADME, organism-based", "design": "time infinity, dose 5 mg/kg, route intravenous", "conditions": "plasma", "summary_of_the_method": "(§1)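 Male BALB/c mice (~25 g); fasted overnight for single p.o. dosing, not fasted for i.v. or i.p. dosing. Composite blood sampling, n=3 per time point: 5, 15, 30 min, 1, 3, 6, 24, 48 hr after i.v. dose; 0.5, 1, 3, 5, 8, 24, 30, 48 hr after p.o. or i.p. dose. Heparinized plasma, both parent and N-oxide measured by LC/MS/MS (MRM 494.2/98.1 and 510.2/98.1); non-compartmental analysis, AUC by linear trapezoidal rule.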"}, "[2]": {"assay": "Clearance in Sprague-Dawley rat at 5 mg/kg, ip", "format": "ADME, organism-based", "design": "dose 5 mg/kg, route intraperitoneal", "conditions": "in vivo"}, "[3]": {"assay": "Tmax in Sprague-Dawley rat at 25 mg/kg, po", "format": "ADME, organism-based", "design": "dose 25 mg/kg, route oral", "conditions": "in vivo"}, "Mus musculus [4]": {"test_system": "Mus musculus", "assay": "AUC (0 to infinity) in BALB/c mouse assessed as AUC of ([7-(2,6-Dichloro-phenyl)-5-methyl-benzo[1,2,4]triazin-3-yl]-[4-(2-pyrrolidin-1-yl-ethoxy)-phenyl]-amine) at 5 mg/kg, ip", "format": "ADME, organism-based, Plasma", "design": "time infinity, dose 5 mg/kg, route intraperitoneal", "conditions": "in vivo", "summary_of_the_method": "as §1"}, "Mus musculus [5]": {"test_system": "Mus musculus", "assay": "AUC (0 to infinity) in BALB/c mouse assessed as AUC of ([7-(2,6-Dichloro-phenyl)-5-methyl-benzo[1,2,4]triazin-3-yl]-[4-(2-pyrrolidin-1-yl-ethoxy)-phenyl]-amine) at 25 mg/kg, po", "conditions": "in vivo"}, "Rattus norvegicus [6]": {"test_system": "Rattus norvegicus", "assay": "Drug level in Sprague-Dawley rat plasma at 5 mg/kg, ip", "format": "ADME, organism-based", "design": "dose 5 mg/kg, route intraperitoneal", "conditions": "in vivo"}, "Ephrin type-B receptor 4": {"target": "T1, Ephrin type-B receptor 4 (Homo sapiens, UniProt P54760)", "T1 sequence (P54760 whole entry)": "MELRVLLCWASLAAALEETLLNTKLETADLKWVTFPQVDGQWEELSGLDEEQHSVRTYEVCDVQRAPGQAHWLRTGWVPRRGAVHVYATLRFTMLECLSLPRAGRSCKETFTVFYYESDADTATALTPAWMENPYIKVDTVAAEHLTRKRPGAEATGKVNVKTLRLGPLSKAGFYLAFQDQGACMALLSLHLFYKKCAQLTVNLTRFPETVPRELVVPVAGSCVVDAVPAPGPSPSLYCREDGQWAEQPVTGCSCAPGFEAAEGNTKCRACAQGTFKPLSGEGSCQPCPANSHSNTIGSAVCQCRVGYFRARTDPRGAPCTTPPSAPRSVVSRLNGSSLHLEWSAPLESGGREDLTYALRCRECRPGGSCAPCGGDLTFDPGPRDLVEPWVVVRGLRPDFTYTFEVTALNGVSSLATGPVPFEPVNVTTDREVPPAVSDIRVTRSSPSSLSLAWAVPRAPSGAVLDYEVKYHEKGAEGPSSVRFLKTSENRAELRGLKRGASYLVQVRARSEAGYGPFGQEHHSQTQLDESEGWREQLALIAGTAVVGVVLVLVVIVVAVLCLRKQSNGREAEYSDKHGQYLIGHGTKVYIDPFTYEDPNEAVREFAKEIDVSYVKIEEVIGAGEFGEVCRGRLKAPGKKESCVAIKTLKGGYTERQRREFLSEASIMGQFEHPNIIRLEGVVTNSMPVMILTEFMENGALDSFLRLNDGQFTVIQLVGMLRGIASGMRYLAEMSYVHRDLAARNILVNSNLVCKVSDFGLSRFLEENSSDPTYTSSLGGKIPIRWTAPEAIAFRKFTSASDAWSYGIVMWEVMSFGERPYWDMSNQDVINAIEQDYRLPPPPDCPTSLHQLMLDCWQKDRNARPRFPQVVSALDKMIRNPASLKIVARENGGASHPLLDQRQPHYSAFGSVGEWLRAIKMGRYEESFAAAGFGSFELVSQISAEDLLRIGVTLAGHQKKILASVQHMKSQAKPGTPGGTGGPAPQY", "assay": "Inhibition of EphB4 by luminescence based kinase assay"}, "[7]": {"assay": "AUC (0 to infinity) in Sprague-Dawley rat at 30 mg/kg, po", "format": "ADME, organism-based", "design": "time infinity, dose 30 mg/kg, route oral", "conditions": "plasma"}, "[8]": {"assay": "Bioavailability in Sprague-Dawley rat at 25 mg/kg, po", "format": "ADME, organism-based", "conditions": "in vivo"}, "Mus musculus [9]": {"test_system": "Mus musculus", "assay": "Tmax in BALB/c mouse assessed as Tmax of ([7-(2,6-Dichloro-phenyl)-5-methyl-benzo[1,2,4]triazin-3-yl]-[4-(2-pyrrolidin-1-yl-ethoxy)-phenyl]-amine) at 25 mg/kg, po", "conditions": "in vivo"}, "[10]": {"assay": "AUC (0 to infinity) in BALB/c mouse at 25 mg/kg, po", "format": "ADME, organism-based", "design": "time infinity, dose 25 mg/kg, route oral", "conditions": "plasma", "summary_of_the_method": "as §1"}, "Rattus norvegicus [11]": {"test_system": "Rattus norvegicus", "assay": "AUC (0 to infinity) in Sprague-Dawley rat assessed as AUC of ([7-(2,6-Dichloro-phenyl)-5-methyl-benzo[1,2,4]triazin-3-yl]-[4-(2-pyrrolidin-1-yl-ethoxy)-phenyl]-amine) at 5 mg/kg, iv", "format": "ADME, organism-based, Plasma", "design": "time infinity, dose 5 mg/kg, route intravenous", "conditions": "in vivo"}, "Mus musculus [12]": {"test_system": "Mus musculus", "assay": "Maximal plasma concentration of TG100435 in BALB/C mice after 25 mg/kg oral dose of TG100855", "format": "ADME, organism-based", "design": "dose 25 mg/kg, route oral", "conditions": "in vivo", "summary_of_the_method": "as §1"}, "Mus musculus [13]": {"test_system": "Mus musculus", "assay": "AUC (0 to infinity) in BALB/c mouse assessed as AUC of ([7-(2,6-Dichloro-phenyl)-5-methyl-benzo[1,2,4]triazin-3-yl]-[4-(2-pyrrolidin-1-yl-ethoxy)-phenyl]-amine) at 5 mg/kg, iv", "format": "ADME, organism-based, Plasma", "design": "time infinity, dose 5 mg/kg, route intravenous", "conditions": "in vivo", "summary_of_the_method": "as §1"}, "[14]": {"assay": "AUC (0 to infinity) in BALB/c mouse at 40 mg/kg, po", "format": "ADME, organism-based", "design": "time infinity, dose 40 mg/kg, route oral", "conditions": "plasma", "summary_of_the_method": "as §1"}, "Rattus norvegicus [15]": {"test_system": "Rattus norvegicus", "assay": "Bioavailability in Sprague-Dawley rat assessed as bioavailability of ([7-(2,6-Dichloro-phenyl)-5-methyl-benzo[1,2,4]triazin-3-yl]-[4-(2-pyrrolidin-1-yl-ethoxy)-phenyl]-amine) at 25 mg/kg, po", "conditions": "in vivo"}, "[16]": {"assay": "Drug level in BALB/c mouse plasma at 5 mg/kg, iv", "format": "ADME, organism-based", "design": "dose 5 mg/kg, route intravenous", "summary_of_the_method": "as §1"}, "[17]": {"assay": "Drug level in Sprague-Dawley rat plasma at 5 mg/kg, iv", "format": "ADME, organism-based", "design": "dose 5 mg/kg, route intravenous"}, "[18]": {"assay": "Bioavailability in BALB/c mouse at 25 mg/kg, po", "format": "ADME, organism-based", "conditions": "in vivo"}, "[19]": {"assay": "AUC (0 to last) in BALB/c mouse at 25 mg/kg, po", "format": "ADME, organism-based", "design": "time 0 - last, dose 25 mg/kg, route oral", "conditions": "plasma", "summary_of_the_method": "as §1"}, "[20]": {"assay": "Half life in Sprague-Dawley rat at 5 mg/kg, iv", "format": "ADME, organism-based", "design": "dose 5 mg/kg, route intravenous", "conditions": "in vivo"}, "[21]": {"assay": "Half life in BALB/c mouse at 5 mg/kg, ip", "format": "ADME, organism-based", "design": "dose 5 mg/kg, route intraperitoneal", "conditions": "in vivo", "summary_of_the_method": "as §1"}, "Mus musculus [22]": {"test_system": "Mus musculus", "assay": "Bioavailability in BALB/c mouse assessed as bioavailability of ([7-(2,6-Dichloro-phenyl)-5-methyl-benzo[1,2,4]triazin-3-yl]-[4-(2-pyrrolidin-1-yl-ethoxy)-phenyl]-amine) at 25 mg/kg, po", "conditions": "in vivo"}, "[23]": {"assay": "Cmax in BALB/c mouse at 25 mg/kg, po", "format": "ADME, organism-based", "design": "dose 25 mg/kg, route oral", "conditions": "in vivo", "summary_of_the_method": "as §1"}},
  "data": [
    {"smiles": "Cc1cc(-c2c(Cl)cccc2Cl)cc2nnc(Nc3ccc(OCC[N+]4([O-])CCCC4)cc3)nc12", "values": [
      {"measurement": "AUC(0-inf)", "setting": "[1]", "value": 5350, "unit": "ng·h/mL"},
      {"measurement": "CL/F", "setting": "[2]", "value": 17, "unit": "mL/min/kg"},
      {"measurement": "Tmax", "setting": "[3]", "value": 3.5, "unit": "h"},
      {"measurement": "AUC", "setting": "Mus musculus [4]", "value": 1400, "unit": "ng·h/mL"},
      {"measurement": "AUC", "setting": "Mus musculus [5]", "value": 1760, "unit": "ng·h/mL"},
      {"measurement": "C0", "setting": "Rattus norvegicus [6]", "value": 1080, "unit": "ng/mL"},
      {"measurement": "Ki", "setting": "Ephrin type-B receptor 4", "value": 7.27, "unit": "nM"},
      {"measurement": "AUC(0-inf)", "setting": "[7]", "value": 9310, "unit": "ng·h/mL"},
      {"measurement": "bioavailability", "setting": "[8]", "value": 1.6, "unit": "%"},
      {"measurement": "Tmax", "setting": "Mus musculus [9]", "value": 7, "unit": "h"},
      {"measurement": "AUC(0-inf)", "setting": "[10]", "value": 939, "unit": "ng·h/mL"},
      {"measurement": "AUC", "setting": "Rattus norvegicus [11]", "value": 539, "unit": "ng·h/mL"},
      {"measurement": "Cmax", "setting": "Mus musculus [12]", "value": 113, "unit": "ng/mL"},
      {"measurement": "AUC", "setting": "Mus musculus [13]", "value": 1390, "unit": "ng·h/mL"},
      {"measurement": "AUC(0-inf)", "setting": "[14]", "value": 13400, "unit": "ng·h/mL"},
      {"measurement": "F", "setting": "Rattus norvegicus [15]", "value": 3.1, "unit": "%"},
      {"measurement": "C0", "setting": "[16]", "value": 9030, "unit": "ng/mL"},
      {"measurement": "C0", "setting": "[17]", "value": 12200, "unit": "ng/mL"},
      {"measurement": "bioavailability", "setting": "[18]", "value": 3.5, "unit": "%"},
      {"measurement": "AUC(0-t)", "setting": "[19]", "value": 912, "unit": "ng·h/mL"},
      {"measurement": "half-life", "setting": "[20]", "value": 1.6, "unit": "h"},
      {"measurement": "half-life", "setting": "[21]", "value": 2.8, "unit": "h"},
      {"measurement": "F", "setting": "Mus musculus [22]", "value": 6.8, "unit": "%"},
      {"measurement": "Cmax", "setting": "[23]", "value": 171, "unit": "ng/mL"}
    ]}
  ]
}
